ChEMBL document CHEMBL3865799, “Synthesis of a series of novel dihydroartemisinin monomers and dimers containing chalcone as a linker and their anticancer activity” (Eur J Med Chem, 2016)

Columns and labels:
[1] = Cytotoxicity against human PC3 cells assessed as cell growth inhibition at 50 uM after 48 hrs by MTT assay; format: functional; conditions: PC-3, 48 h, read-out: GI
Procedure, shortened: (§1)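 Adherent lines at 70–75% confluence, grown at 37 °C in 5% CO2 with 10% FCS. Exposed 48 h to compound in DMSO (vehicle <0.2% v/v). MTT dye added 3 h before termination; formazan dissolved in DMSO, OD 570 nm with 620 nm reference. Growth inhibition expressed as % of untreated; IC50 taken from the dose series.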

[2] = Cytotoxicity against human MIAPaCa2 cells assessed as cell growth inhibition after 48 hrs by MTT assay; format: functional, cell-based; conditions: MIA PaCa-2, 48 h; procedure, shortened: as §1
[3] = Cytotoxicity against human HepG2 cells assessed as cell growth inhibition at 30 uM after 48 hrs by MTT assay; format: functional; conditions: HepG2, 48 h, read-out: GI; procedure, shortened: as §1
[4] = Cytotoxicity against human LS180 cells assessed as cell growth inhibition at 50 uM after 48 hrs by MTT assay; format: functional; conditions: LS180, 48 h, read-out: GI; procedure, shortened: as §1
[5] = Cytotoxicity against human LS180 cells assessed as cell growth inhibition after 48 hrs by MTT assay; format: functional, cell-based; conditions: LS180, 48 h; procedure, shortened: as §1
[6] = Cytotoxicity against human HepG2 cells assessed as cell growth inhibition at 10 uM after 48 hrs by MTT assay; format: functional; conditions: HepG2, 48 h, read-out: GI; procedure, shortened: as §1
[7] = Cytotoxicity against human MIAPaCa2 cells assessed as cell growth inhibition at 1 uM after 48 hrs by MTT assay; format: functional; conditions: MIA PaCa-2, 48 h, read-out: GI; procedure, shortened: as §1
[8] = Cytotoxicity against human HepG2 cells assessed as cell growth inhibition after 48 hrs by MTT assay; format: functional, cell-based; conditions: HepG2, 48 h; procedure, shortened: as §1
[9] = Cytotoxicity against human MIAPaCa2 cells assessed as cell growth inhibition at 50 uM after 48 hrs by MTT assay; format: functional; conditions: MIA PaCa-2, 48 h, read-out: GI; procedure, shortened: as §1
[10] = Cytotoxicity against human HepG2 cells assessed as cell growth inhibition at 0.5 uM after 48 hrs by MTT assay; format: functional; conditions: HepG2, 48 h, read-out: GI; procedure, shortened: as §1
[11] = Cytotoxicity against human HL60 cells assessed as cell growth inhibition at 30 uM after 48 hrs by MTT assay; format: functional; conditions: HL-60, 48 h, read-out: GI
Procedure, shortened: (§2)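 HL-60 suspension cells, 1.5 × 10^4 per well, grown at 37 °C in 5% CO2 with 10% FCS. Treated 48 h with compound in DMSO (vehicle <0.2% v/v). MTT added 3 h before the end. Formazan dissolved in DMSO and read at 570 nm (reference 620 nm). % growth inhibition computed against untreated cells; IC50 taken from the concentration series.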

HepG2 = test: Selectivity index, ratio of IC50 for African green monkey Vero cells to IC50 for human HepG2 cells; format: functional
Procedure, shortened: (§3)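 Suspension cells were seeded at 1.5 × 10^4 per well and adherent lines at 70–75% confluence, then exposed to a range of concentrations. MTT was added 3 h before the end, formazan dissolved in DMSO, and OD read at 570 nm (reference 620 nm). Growth inhibition was taken relative to untreated cells. IC50 came from the MTT data; SI = IC50 in Vero cells / IC50 in the tumour line.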

[12] = Cytotoxicity against human LS180 cells assessed as cell growth inhibition at 1 uM after 48 hrs by MTT assay; format: functional; conditions: LS180, 48 h, read-out: GI; procedure, shortened: as §1
[13] = Cytotoxicity against human PC3 cells assessed as cell growth inhibition at 10 uM after 48 hrs by MTT assay; format: functional; conditions: PC-3, 48 h, read-out: GI; procedure, shortened: as §1
Vero [14] = test: Selectivity index, ratio of IC50 for African green monkey Vero cells to IC50 for human HL60 cells; format: functional; procedure, shortened: as §3
[15] = Cytotoxicity against human LS180 cells assessed as cell growth inhibition at 0.5 uM after 48 hrs by MTT assay; format: functional; conditions: LS180, 48 h, read-out: GI; procedure, shortened: as §1
Vero [16] = test: Selectivity index, ratio of IC50 for African green monkey Vero cells to IC50 for human MIAPaCa2 cells; format: functional; procedure, shortened: as §3
[17] = Cytotoxicity against human PC3 cells assessed as cell growth inhibition at 0.5 uM after 48 hrs by MTT assay; format: functional; conditions: PC-3, 48 h, read-out: GI; procedure, shortened: as §1
[18] = Cytotoxicity against human HL60 cells assessed as cell growth inhibition after 48 hrs by MTT assay; format: functional, cell-based; conditions: HL-60, 48 h; procedure, shortened: as §2
[19] = Cytotoxicity against human PC3 cells assessed as cell growth inhibition at 30 uM after 48 hrs by MTT assay; format: functional; conditions: PC-3, 48 h, read-out: GI; procedure, shortened: as §1
[20] = Cytotoxicity against human MIAPaCa2 cells assessed as cell growth inhibition at 10 uM after 48 hrs by MTT assay; format: functional; conditions: MIA PaCa-2, 48 h, read-out: GI; procedure, shortened: as §1
[21] = Cytotoxicity against human MIAPaCa2 cells assessed as cell growth inhibition at 0.5 uM after 48 hrs by MTT assay; format: functional; conditions: MIA PaCa-2, 48 h, read-out: GI; procedure, shortened: as §1
[22] = Cytotoxicity against human HepG2 cells assessed as cell growth inhibition at 50 uM after 48 hrs by MTT assay; format: functional; conditions: HepG2, 48 h, read-out: GI; procedure, shortened: as §1
[23] = Cytotoxicity against human HepG2 cells assessed as cell growth inhibition at 1 uM after 48 hrs by MTT assay; format: functional; conditions: HepG2, 48 h, read-out: GI; procedure, shortened: as §1
[24] = Cytotoxicity against human HL60 cells assessed as cell growth inhibition at 10 uM after 48 hrs by MTT assay; format: functional; conditions: HL-60, 48 h, read-out: GI; procedure, shortened: as §2
[25] = Cytotoxicity against human LS180 cells assessed as cell growth inhibition at 10 uM after 48 hrs by MTT assay; format: functional; conditions: LS180, 48 h, read-out: GI; procedure, shortened: as §1
[26] = Cytotoxicity against human HL60 cells assessed as cell growth inhibition at 50 uM after 48 hrs by MTT assay; format: functional; conditions: HL-60, 48 h, read-out: GI; procedure, shortened: as §2
[27] = Cytotoxicity against human PC3 cells assessed as cell growth inhibition at 1 uM after 48 hrs by MTT assay; format: functional; conditions: PC-3, 48 h, read-out: GI; procedure, shortened: as §1
[28] = Selectivity index, ratio of IC50 for African green monkey Vero cells to IC50 for human LS180 cells; format: functional; procedure, shortened: as §3
Vero [29] = test: Selectivity index, ratio of IC50 for African green monkey Vero cells to IC50 for human PC3 cells; format: functional; procedure, shortened: as §3
[30] = Aqueous solubility of the compound at pH 7; format: physicochemical
[31] = Cytotoxicity against human HL60 cells assessed as cell growth inhibition at 1 uM after 48 hrs by MTT assay; format: functional; conditions: HL-60, 48 h, read-out: GI; procedure, shortened: as §2
[32] = Cytotoxicity against human PC3 cells assessed as cell growth inhibition after 48 hrs by MTT assay; format: functional, cell-based; conditions: PC-3, 48 h
Procedure, shortened: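 Exposed 48 h to compound in DMSO (vehicle <0.2% v/v). MTT dye added 3 h before termination; formazan dissolved in DMSO, OD 570 nm with 620 nm reference. Growth inhibition expressed as % of untreated; IC50 taken from the dose series.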

[33] = Cytotoxicity against human LS180 cells assessed as cell growth inhibition at 30 uM after 48 hrs by MTT assay; format: functional; conditions: LS180, 48 h, read-out: GI; procedure, shortened: as §1
[34] = Cytotoxicity against human HL60 cells assessed as cell growth inhibition at 0.5 uM after 48 hrs by MTT assay; format: functional; conditions: HL-60, 48 h, read-out: GI; procedure, shortened: as §2
[35] = Cytotoxicity against human MIAPaCa2 cells assessed as cell growth inhibition at 30 uM after 48 hrs by MTT assay; format: functional; conditions: MIA PaCa-2, 48 h, read-out: GI; procedure, shortened: as §1
[36] = Lipophilicity, log P of the compound; format: physicochemical; conditions: octanol/water

C[C@H]1[C@@H](OCCOc2ccc(/C=C/C(=O)c3ccco3)cc2)O[C@@H]2O[C@@]3(C)CC[C@H]4[C@H](C)CC[C@@H]1[C@@]24OO3
inhibition of growth at 50 µM [1]: 69.4% | IC50 [2]: > 50 µM | inhibition of growth at 30 µM [3]: 25.2 to 67.3% | inhibition of growth at 50 µM [4]: 28.3% | IC50 [5]: > 50 µM | inhibition of growth at 10 µM [6]: 24.8% | inhibition of growth at 1 µM [7]: 19.1% | IC50 [8]: 22 µM | inhibition of growth at 50 µM [9]: 77.5% | inhibition of growth at 0.5 µM [10]: 1% | inhibition of growth at 30 µM [11]: 89.1% | Ratio IC50 (HepG2): 68 | inhibition of growth at 1 µM [12]: 25.7% | inhibition of growth at 10 µM [13]: 43.4% | Ratio IC50 (Vero [14]): 90 | inhibition of growth at 0.5 µM [15]: 20% | Ratio IC50 (Vero [16]): 59 | inhibition of growth at 0.5 µM [17]: 15.1% | IC50 [18]: 0.7 µM | inhibition of growth at 30 µM [19]: 55.1 to 58.1% | inhibition of growth at 10 µM [20]: 26.2% | inhibition of growth at 0.5 µM [21]: 18.4% | inhibition of growth at 50 µM [22]: 26.9 to 42.6% | inhibition of growth at 1 µM [23]: 14.7% | inhibition of growth at 10 µM [24]: 87.4% | inhibition of growth at 10 µM [25]: 26.9% | inhibition of growth at 50 µM [26]: 91.7% | inhibition of growth at 1 µM [27]: 15.8% | Ratio IC50 [28]: >200 | Ratio IC50 (Vero [29]): 94 | solubility [30]: < 10 µg/mL | inhibition of growth at 1 µM [31]: 57.5% | IC50 [32]: 24 µM | inhibition of growth at 30 µM [33]: 26.9% | inhibition of growth at 0.5 µM [34]: 38% | inhibition of growth at 30 µM [35]: 39.8 to 67.3% | logP [36]: 5.34 to 7.45
